In ChEMBL document CHEMBL1132497, “Synthesis and SAR of adatanserin: novel adamantyl aryl- and heteroarylpiperazines with dual serotonin 5-HT(1A) and 5-HT(2) activity as potential anxiolytic and antidepressant agents” (J Med Chem, 1999):

Assays:
[1] = molecular target: T1, 5-hydroxytryptamine receptor 1A (Rattus norvegicus, UniProt P19327); test: Inhibitory activity against 5-hydroxytryptamine 1A receptor of rat hippocampal tissue; type: tissue-based, Hippocampus
T1 sequence (P19327 whole entry): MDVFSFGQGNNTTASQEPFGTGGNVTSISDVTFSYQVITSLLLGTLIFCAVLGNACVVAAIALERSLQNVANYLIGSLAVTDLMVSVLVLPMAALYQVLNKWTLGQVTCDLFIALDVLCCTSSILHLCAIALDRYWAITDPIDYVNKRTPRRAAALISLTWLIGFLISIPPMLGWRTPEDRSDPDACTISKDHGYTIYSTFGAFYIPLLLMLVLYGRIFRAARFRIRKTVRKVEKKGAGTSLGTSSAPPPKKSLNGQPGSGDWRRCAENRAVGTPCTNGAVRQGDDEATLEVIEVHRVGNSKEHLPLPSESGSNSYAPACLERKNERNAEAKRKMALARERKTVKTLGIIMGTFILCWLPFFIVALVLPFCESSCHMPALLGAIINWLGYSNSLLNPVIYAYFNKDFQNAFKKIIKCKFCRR
Summary of the method: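 Rat hippocampal membranes from male Sprague–Dawley rats (150–250 g), preincubated 10 min at 37 °C to remove endogenous 5-HT. Used at 0.4–0.6 mg protein with 1.5–1.8 nM [3H]8-OH-DPAT and a range of drug concentrations, 10 min at 37 °C, in 50 mM Tris pH 7.7 with 0.1% ascorbate, 10 μM pargyline and 4 mM CaCl2. Nonspecific binding defined with 1 μM 5-HT. Filtration, scintillation counting. Ki from duplicate assays, 95% CI.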

Rattus norvegicus [2] = test: Antagonistic activity against quipazine induced head shakes against male Sprague-Dawley CD rats following ip administration of the compound; type: functional
Summary of the method: (§1)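 Male Sprague–Dawley CD rats (200–300 g), 8 per treatment, given compound or vehicle ip 30 min before quipazine 2.5 mg/kg ip or DOI 1.0 mg/kg ip. Rhythmic radial head shakes counted for 30 min after agonist. ED50 by nonlinear regression with inverse prediction.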

[3] = molecular target: Serotonin 2 (5-HT2) receptor (Rattus norvegicus, UniProt P30994+P08909+P14842); test: Inhibitory activity against rat cortical 5-hydroxytryptamine 2 receptor; type: protein assay
Summary of the method: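 Cortical membranes from male Sprague–Dawley rats, incubated 15 min at 37 °C in 50 mM Tris pH 7.6 with 1.0 nM [3H]ketanserin and a range of drug concentrations. Nonspecific binding defined with 100 μM methysergide. Run by filtration and counting.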

D(2) dopamine receptor = D(2) dopamine receptor (Rattus norvegicus, UniProt P61169); test: Inhibitory activity against rat limbic tissue Dopamine receptor D2; type: tissue-based, Limbic system
Summary of the method: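 Rat limbic membranes, handled as in the 5-HT2 assay: 15 min at 37 °C, 50 mM Tris pH 7.6, drug concentration range. 30 nM ketanserin in all tubes to block 5-HT2 sites. Nonspecific binding defined with 10 μM sulpiride. Filtration and counting.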

Rattus norvegicus [4] = test: Antagonistic activity antagonist DOI induced head shakes against male Sprague-Dawley CD rats following ip administration of the compound; type: functional; summary of the method: as §1
Rattus norvegicus [5] = test: Antagonistic activity against […] induced serotonin syndrome against male Sprague-Dawley CD rats following ip administration of the compound; type: functional
Summary of the method: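 Rats were dosed ip with compound or vehicle (male Sprague–Dawley CD, 150–250 g, 8 per group), then challenged with 8-OH-DPAT 3 mg/kg ip. The six serotonin-syndrome behaviours were each rated 0–3 for a further 15 min. ED50 by nonlinear regression with inverse prediction.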

Rattus norvegicus [6] = test: Induction of serotonin syndrome against male Sprague-Dawley CD rats following ip administration of the compound; type: functional
Summary of the method: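 Male Sprague–Dawley CD rats (150–250 g), group-housed and acclimated 1 week, given compound or vehicle ip, 8 per group. Forepaw treading, head weaving, tremor, hindlimb abduction, flat body posture and Straub tail each rated 0–3 (maximum 18) over the first 15 min. ED50 by nonlinear regression with inverse prediction.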

Sequence of D(2) dopamine receptor (P61169 whole entry): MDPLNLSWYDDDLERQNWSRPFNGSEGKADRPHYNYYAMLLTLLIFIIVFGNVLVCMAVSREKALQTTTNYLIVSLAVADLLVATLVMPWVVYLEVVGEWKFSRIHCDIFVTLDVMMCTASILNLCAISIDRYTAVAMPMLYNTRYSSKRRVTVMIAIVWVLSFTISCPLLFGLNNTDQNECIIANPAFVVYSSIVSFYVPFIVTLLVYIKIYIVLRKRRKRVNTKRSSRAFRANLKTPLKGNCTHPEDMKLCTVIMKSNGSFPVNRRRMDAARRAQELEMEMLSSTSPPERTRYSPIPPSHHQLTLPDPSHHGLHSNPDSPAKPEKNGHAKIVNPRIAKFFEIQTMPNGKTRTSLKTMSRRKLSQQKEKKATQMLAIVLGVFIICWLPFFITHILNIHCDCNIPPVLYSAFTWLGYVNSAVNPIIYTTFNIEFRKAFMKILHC

Ki [1]: 1 nM
Ki [3]: 73 nM
Ki (D(2) dopamine receptor): 166 nM
SMILES: Cl.Cl.O=C(NCCN1CCN(c2ncccn2)CC1)C12C[C@H]3C[C@@H](C1)C[C@@H](C2)C3
ED50 (Rattus norvegicus [2]): 0.6 mg/kg
ED50 (Rattus norvegicus [4]): 1.8 mg/kg
ED50 (Rattus norvegicus [5]): 2.2 mg/kg
ED50 (Rattus norvegicus [6]): 12.9 mg/kg
